Measured values: the RNAGym collection of RNA variant scans (doi:10.1002/anie.201605470)

B1: Osa-1-4 twister ribozyme (parent)
chain: CCGCCUAACACUGCCAAUGCCGGUCCCAAGCCCGGAUAAAAGUGGAGGGGGCGG

Variants of: B1
Experiment: self-cleavage, relative activity (ratio to wild type); higher = more cleavage; co-transcriptional
Summary of the method: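 The 48 positions downstream of the cleavage site in a 54-nucleotide Oryza sativa twister ribozyme template were synthesised at 97 % wild-type base and 1 % of each other base. The template was transcribed in vitro at 37 °C for 2 h, with self-cleavage allowed during transcription. Reads with or without upstream sequence after deep sequencing marked cleavage status, and relative activity is fraction cleaved normalised to wild type.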

First: G34A G45C
Second: G35A
The self-cleavage of the first is lower: 0.06 for the first, 0.9 for the second.

Going from G35U to G35C, the self-cleavage falls from 0.9 to 0.72.

First: G34A U18C
Second: G34A U18G
The self-cleavage of the first is lower: 0.43 for the first, 0.71 for the second.

Compared with G34A U18A, C33U G19C is lower in self-cleavage: 0.73 for the first, 0.02 for the second.

Going from C33U G19U to C33U G19A, the self-cleavage rises from 0.06 to 0.17.

First: G34A G48C
Second: G34A G48U
The self-cleavage of the first is higher: 0.08 for the first, 0.06 for the second.

G34A G48A and G34U G42C are the same in self-cleavage: 0.08 for the first, 0.08 for the second.

Going from G34U G42A to G34U G42U, the self-cleavage falls from 0.13 to 0.07.

Going from G34A G47C to G34A G47A, the self-cleavage rises from 0.08 to 0.13.

First: G34A G47U
Second: G35U G42U
The self-cleavage of the first is higher: 0.1 for the first, 0.08 for the second.

Compared with G35U G42A, G35U G42C is lower in self-cleavage: 0.35 for the first, 0.11 for the second.

G35C G49U and G35C G49C are the same in self-cleavage: 0.05 for the first, 0.05 for the second.

Going from G35C G49A to G35C U12A, the self-cleavage rises from 0.05 to 0.08.

Compared with G35C U12G, G35C U12C is higher in self-cleavage: 0.07 for the first, 0.09 for the second.

Going from C33U G53C to C33U G53A, the self-cleavage rises from 0.07 to 0.35.

Going from C33U G53U to G34U U12G, the self-cleavage falls from 0.13 to 0.05.

G34U U12C and G34U U12A are the same in self-cleavage: 0.14 for the first, 0.14 for the second.

Compared with G35A U18A, G35A U18C is lower in self-cleavage: 0.79 for the first, 0.52 for the second.

Compared with G35A U18G, C33U G50C is lower in self-cleavage: 0.79 for the first, 0.53 for the second.

Compared with C33U G50U, C33U G50A is lower in self-cleavage: 0.88 for the first, 0.32 for the second.

First: G35A U24A
Second: G35A U24C
The self-cleavage of the first is higher: 0.32 for the first, 0.08 for the second.

Going from G35A U24G to G34U G48A, the self-cleavage rises from 0.03 to 0.07.

Going from G34U G48U to G34U G48C, the self-cleavage rises from 0.05 to 0.07.

First: G34U G44U
Second: G34U G44C
The self-cleavage of the first is higher: 0.5 for the first, 0.41 for the second.

Going from G34U G44A to C33U G44C, the self-cleavage falls from 0.55 to 0.29.

Compared with C33U G44U, C33U G44A is lower in self-cleavage: 0.53 for the first, 0.5 for the second.

First: G34C G45A
Second: G34C G45C
The self-cleavage of the first is lower: 0.05 for the first, 0.06 for the second.

First: G34C G45U
Second: C33U U43C
The self-cleavage of the first is lower: 0.06 for the first, 0.09 for the second.

Going from C33U U43A to C33U U43G, the self-cleavage falls from 0.19 to 0.09.

Going from C33U G45C to C33U G45A, the self-cleavage rises from 0.06 to 0.08.

Going from C33U G45U to G35C G53U, the self-cleavage rises from 0.05 to 0.09.

First: G35C G53C
Second: G35C G53A
The self-cleavage of the first is lower: 0.06 for the first, 0.12 for the second.

First: G35C G54C
Second: G35C G54U
The self-cleavage of the first is lower: 0.13 for the first, 0.36 for the second.

Going from G35C G54A to G34U G47A, the self-cleavage falls from 0.2 to 0.09.

Compared with G34U G47C, G34U G47U is higher in self-cleavage: 0.05 for the first, 0.1 for the second.

First: G34C U18A
Second: G34C U18C
The self-cleavage of the first is higher: 0.43 for the first, 0.36 for the second.

Going from G34C U18G to G34C G50C, the self-cleavage rises from 0.15 to 0.19.

Going from G34C G50U to G34C G50A, the self-cleavage falls from 0.41 to 0.23.

First: G34U G51C
Second: G34U G51A
The self-cleavage of the first is lower: 0.05 for the first, 0.1 for the second.

Going from G34U G51U to G34U G50C, the self-cleavage rises from 0.06 to 0.39.

Compared with G34U G50A, G34U G50U is higher in self-cleavage: 0.26 for the first, 0.73 for the second.

Going from G34A G54C to G34A G54A, the self-cleavage falls from 0.7 to 0.64.

First: G34A G54U
Second: G34U U37A
The self-cleavage of the first is lower: 0.7 for the first, 0.79 for the second.

Compared with G34U U37C, G34U U37G is higher in self-cleavage: 0.84 for the first, 0.87 for the second.

Compared with G35U G53A, G35U G53C is lower in self-cleavage: 0.62 for the first, 0.07 for the second.

First: G34C U37G
Second: G34C U37C
The self-cleavage of the first is higher: 0.66 for the first, 0.65 for the second.

First: G34C U37A
Second: G34C U43C
The self-cleavage of the first is higher: 0.6 for the first, 0.1 for the second.

Going from G34C U43A to G34C U43G, the self-cleavage falls from 0.09 to 0.07.

First: C33U G22A
Second: C33U G22C
The self-cleavage of the first is higher: 1.08 for the first, 0.45 for the second.

Going from C33U G22U to G35A G47C, the self-cleavage falls from 1 to 0.11.

Compared with G35A G47A, G35A G47U is lower in self-cleavage: 0.27 for the first, 0.18 for the second.

First: G34A G53C
Second: G34A G53A
The self-cleavage of the first is lower: 0.05 for the first, 0.49 for the second.

First: G34A G53U
Second: G34A U24G
The self-cleavage of the first is higher: 0.13 for the first, 0.03 for the second.

First: G34A U24C
Second: G34A U24A
The self-cleavage of the first is lower: 0.06 for the first, 0.18 for the second.

First: G35U G44C
Second: G35U G44A
The self-cleavage of the first is lower: 0.74 for the first, 0.88 for the second.

Compared with G35U G44U, G34C G49A is lower in self-cleavage: 0.74 for the first, 0.06 for the second.

First: G34C G49U
Second: G34C G49C
The self-cleavage of the first is higher: 0.07 for the first, 0.06 for the second.

Going from G35C U43G to G35C U43A, the self-cleavage rises from 0.1 to 0.14.

G35C U43C and G35U G45U are the same in self-cleavage: 0.09 for the first, 0.09 for the second.

Compared with G35U G45C, G35U G45A is higher in self-cleavage: 0.06 for the first, 0.19 for the second.

Going from G34A U12C to G34A U12A, the self-cleavage rises from 0.19 to 0.23.

Going from G34A U12G to G34A G42C, the self-cleavage rises from 0.07 to 0.08.

First: G34A G42U
Second: G34A G42A
The self-cleavage of the first is lower: 0.05 for the first, 0.11 for the second.

First: G34C G53U
Second: G34C G53C
The self-cleavage of the first is lower: 0.07 for the first, 0.09 for the second.

Compared with G34C G53A, G35U G48U is lower in self-cleavage: 0.09 for the first, 0.08 for the second.

First: G35U G48A
Second: G35U G48C
The self-cleavage of the first is higher: 0.09 for the first, 0.07 for the second.

G35C G47U and G35C G47A are the same in self-cleavage: 0.05 for the first, 0.05 for the second.

Going from G35C G47C to C33U G47C, the self-cleavage rises from 0.05 to 0.07.

Going from C33U G47A to C33U G47U, the self-cleavage falls from 0.08 to 0.07.

Going from G34A G51C to G34A G51A, the self-cleavage rises from 0.06 to 0.15.

Going from G34A G51U to G34C G54A, the self-cleavage rises from 0.1 to 0.15.

First: G34C G54C
Second: G34C G54U
The self-cleavage of the first is lower: 0.16 for the first, 0.25 for the second.

First: G35C G51C
Second: G35C G51U
The self-cleavage of the first is lower: 0.05 for the first, 0.06 for the second.

Going from G35C G51A to C33U G42A, the self-cleavage rises from 0.09 to 0.14.

First: C33U G42U
Second: C33U G42C
The self-cleavage of the first is lower: 0.07 for the first, 0.08 for the second.

Compared with C33U C52G, C33U C52U is higher in self-cleavage: 0.88 for the first, 0.99 for the second.

Compared with G34C G51A, G34C G51C is lower in self-cleavage: 0.1 for the first, 0.06 for the second.

Compared with G34C G51U, G34A G44A is higher in self-cleavage: 0.06 for the first, 0.69 for the second.

G34A G44U and G34A G44C are the same in self-cleavage: 0.58 for the first, 0.58 for the second.

Compared with C33U U18C, C33U U18G is lower in self-cleavage: 0.63 for the first, 0.48 for the second.

First: C33U U18A
Second: C33U G23C
The self-cleavage of the first is higher: 0.81 for the first, 0.04 for the second.

Compared with C33U G23A, C33U G23U is lower in self-cleavage: 0.09 for the first, 0.04 for the second.

Compared with G35A G48C, G35A G48U is lower in self-cleavage: 0.1 for the first, 0.09 for the second.

Work on G35A G48A yielded a self-cleavage of 0.12.
